Source: PubChem (Broad Institute)
Ecoli rRNA inh = inhibitors of bacterial rRNA selective over humanized ribosomes; E. coli WT GFP vs humanized-ribosome RFP mutants, fluorescence, 24 h; stronger effect = lower value; DMSO median 0, no signal -100; GFP signal change (wild-type ribosome), % (no concentration beside the values); 1.6% of 350,000 active; AID 720706;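 active = significant combined selectivity score with lowered wild-type GFP, culture density cut under 30%, mutant RFP and density less affected; inactive = any of these conditions unmet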
FN deposition inh = fibronectin deposition inhibition; AH1F fibroblasts, Alexa488-fibronectin deposition fluorescence, overnight; inhibition, % at 12.6 µM; 0.086% of 350,000 active; AID 743247;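 active = mean inhibition across replicates of 30% or more, regardless of how many single replicates reach that level; inconclusive = mean under 30% yet at least half of replicates reach 30%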;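 note: positive control wells lacked labelled fibronectin entirely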
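Assay system: AH1F fibroblasts / Quantity: 10000 cells per well / Medium: DMEM plus 2% serum, read in PBS / Reagent: labelled fibronectin 24 nM / Dosing: single dose, pinned / Times: 1 h cell attachment, overnight exposure to compound and label / Signal: fluorescence, ex 485 nm, em 525 nm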
PvdQ inh = P. aeruginosa PvdQ acylase inhibition | purified PvdQ acylase, fluorescence plate reader | inhibition, % at 10 µM | 0.063% of 340,000 active | AID 488965; in the data active = inhibition above about 30%, passing the limit was not always enough; inconclusive = no clear call, values can overlap the other calls;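 note: 0% = vehicle neutral wells and 100% = reference inhibitor wells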
PDI inh = PDI (human) enzyme inhibition; P07237; PDI insulin aggregation turbidity, A650, 90 min; inhibition, % at 10 µM; 0.052% of 350,000 active; AID 588391;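 active = mean inhibition across replicates of 30% or more, whatever share of single replicates reach that level; inconclusive = mean inhibition below 30% while every single replicate reaches 30%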
HIV Env fusion = HIV envelope-mediated fusion inhibition; HeLa-JRFL Env/CEM21 cell fusion, luciferase; inhibition, % at 12.3 µM; 1.1% of 360,000 active;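 active = mean replicate inhibition score of at least 50 and every replicate individually at or above 50; inconclusive = only one of the two criteria met; inactive = mean below 50 and not all replicates reaching 50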;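 note: 0% = plate neutral controls and 100% = maraviroc near 300 nM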
ERp5 inh = ERp5 (human) disulfide isomerase inhibition; Q15084; 0.05% of 350,000 active; AID 651711; inhibition, % at 9.99 µM; ERp5 insulin aggregation, absorbance 650 nm, 90 min;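 active = mean replicate inhibition above about 25%, with every replicate also reaching it, limit read from the data, passing the limit was not always enough; inconclusive = only one of those two criteria met; inactive = neither criterion met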
Target sequence (Q15084 whole entry, looked up): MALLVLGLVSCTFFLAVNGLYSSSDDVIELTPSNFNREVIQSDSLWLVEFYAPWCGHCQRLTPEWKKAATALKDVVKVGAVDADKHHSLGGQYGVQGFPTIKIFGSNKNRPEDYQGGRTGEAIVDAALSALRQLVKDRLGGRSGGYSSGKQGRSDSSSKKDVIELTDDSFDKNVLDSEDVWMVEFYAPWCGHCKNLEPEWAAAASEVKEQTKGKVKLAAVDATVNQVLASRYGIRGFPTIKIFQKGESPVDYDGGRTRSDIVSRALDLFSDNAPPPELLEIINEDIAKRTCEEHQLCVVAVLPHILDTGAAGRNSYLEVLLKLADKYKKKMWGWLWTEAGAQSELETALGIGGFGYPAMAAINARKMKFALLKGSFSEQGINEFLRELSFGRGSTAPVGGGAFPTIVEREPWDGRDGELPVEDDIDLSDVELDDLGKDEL
The depositor's hits bear a star; ? = inconclusive; · = no result given; [ ] = dose if it differs, or a comment. Hits are enriched below; roughly 2.2% of the tested compounds scored in any of these assays.

SMILES	Ecoli rRNA inh	FN deposition inh	PvdQ inh	PDI inh	HIV Env fusion	ERp5 inh
Cc1ccc2[nH]c3c(Cl)ncnc3c2c1	-29.3*	3.3	3.8	9.0	-35.6	5.2
COc1cc2c(cc1OC)CN(C(=O)c1sc(-c3cnccn3)nc1C)CC2	-11.4	10.9	-10.6	1.5	-17.6	-1.3
Cc1csc(CNc2ncnc3ccc(-c4ccc5c(c4)OCO5)cc23)c1	-17.1	8.8	-11.5	-0.6	60.7*	2.2
O=C(N1CCN(Cc2ccc3c(c2)OCO3)CC1)C(Cl)(Cl)Cl	-18.8*	1.4	-6.4	-2.9	-52.0	-0.6
CCCCOc1ccc(Nc2cc(Cl)ccc2C(=O)O)cn1	-33.5	-2.6	-5.2	0.3	62.8*	2.2
O=c1c2ccccc2nnn1CSc1nnc(COc2ccc(Cl)cc2)n1Cc1ccco1	·	0.2	-10.6	3.7	70.4*	·
COc1ccc(C(=O)Nc2ccc(C)cc2C(=O)c2ccccc2)cc1	-18.6*	-5.0	16.8	10.0	25.8	4.0
Cc1cccc(NC(=O)c2ccc(C3SCC(=O)N3CCc3ccccc3)cc2)c1 (stereo unspecified)	-6.3	32.6*	11.4	-5.2	29.9	-0.7
CCOC(=O)c1c(-c2ccccc2)csc1NC(=O)CSc1nnnn1C	·	-3.4	-4.5	-1.7	?	·
COc1ccc2c3c(n(C)c2c1)[C@H](CO)N(C(=O)Nc1ccc(F)cc1)CC31CN(C(=O)c2ccccc2F)C1	4.3	·	·	·	·	2.6
C[C@@H]1CCCCO[C@@H](CN(C)C(=O)CCCN(C)C)[C@H](C)CN([C@H](C)CO)C(=O)c2cc(NC(=O)Nc3ccccc3)ccc2O1	0.2	-2.4	·	·	-3.4[16.7 µM]	-0.9
O=C(Nc1ncc([N+](=O)[O-])s1)c1cccc([N+](=O)[O-])c1	-3.3	-2.9	39.5*	1.5	-38.4	2.5
O=C(Nc1ccc(F)cc1)Nc1ccc2c(c1)[C@@H]1C[C@H](CC(=O)N3CCCCC3)O[C@H](CO)[C@@H]1O2	-3.5	-10.3	·	·	89.8*[16.7 µM]	·
Cc1cc(Cl)ccc1Nc1ncccc1C(N)=O	1.5	5.4	-2.9	-11.1	-58.5	-0.2
O=C(/C=C/c1ccco1)Nc1sc2c(c1C(=O)O)CCC2	-23.8*	·	4.0	-2.6	·	-2.1
CCCC(=O)Nc1ccc2c(c1)OC[C@H](C)N(C(=O)CN(C)C)C[C@@H](C)[C@H](OC)CN(C)C2=O	·	0.1	·	·	57.7*[16.7 µM]	2.2
COc1ccc(CC(=O)Nc2ncc([N+](=O)[O-])s2)cc1OC	-49.5*	-1.9	-3.1	-2.1	13.6	-0.1
CCN(CC)CCCN(C(=O)c1ccc(OC)cc1)c1nc(-c2ccc(OC)cc2)cs1	-35.1*	-0.1	-12.8	-4.4	23.0	2.9
Cc1ccc(C(=O)NNC(=O)c2ccc3ccccc3c2O)cc1	-27.3*	-3.4	0.7	-5.4	3.3	3.4
C[C@@H]1CN([C@H](C)CO)S(=O)(=O)c2ccc(C3=CCCCC3)cc2O[C@H]1CN(C)Cc1ccncc1	-30.4	·	·	·	37.1[16.7 µM]	-4.1
CCCNC(=O)N1C[C@@H](C)[C@H](OC)CN(C)C(=O)c2cc(NC(=O)C3CCC3)ccc2OC[C@@H]1C	2.4	-11.3	·	·	·	·
O=C(NCCc1ccccc1)c1ccc2c(c1)S(=O)(=O)c1ccccc1C2=O	-23.0*	4.3	-13.7	9.4	-18.9	2.4
CO[C@H]1CN(C)C(=O)c2ccc(NC(=O)Cc3ccccc3)cc2OC[C@H](C)N(CC2CC2)C[C@@H]1C	0.1	-1.1	·	·	·	·
COc1cc2ccccc2cc1C(=O)Nc1ccc(C)cc1	-7.5	6.5	-8.6	8.6	-237.1	-1.4
CC(=O)Nc1sc(C)c(C)c1C(=O)OCC(=O)Nc1cc(S(C)(=O)=O)ccc1Cl	6.0	6.1	-6.9	0.4	13.2	11.9
SMILES	Ecoli rRNA inh	FN deposition inh	PvdQ inh	PDI inh	HIV Env fusion	ERp5 inh
COC(=O)c1ccc(OC(=O)c2cccs2)cc1	2.9	0.7	55.0*	-2.6	-12.2	-3.7
CC1CC1C(=O)OCC(=O)Nc1ccc(N=Nc2ccccc2)cc1 (stereo unspecified)	-18.4*	3.9	-5.5	12.0	-31.4	-5.8
C[C@H](CO)N1C[C@H](C)[C@H](CN(C)C(=O)Nc2ccc3c(c2)OCO3)OCCCC[C@H](C)Oc2ccc(NC(=O)CCCCCC(=O)Nc3ccccc3N)cc2C1=O	-1.2	·	·	·	-0.1[16.7 µM]	4.4
CCOC(=O)C1=C(C)N(C[C@@H]2CC[C@@H](Cc3ccc(-c4ccccc4)cc3)O2)C(=O)NC1c1ccc(C(F)(F)F)cc1 (stereo partly specified)	0.7	·	2.1	-5.6	67.1*	2.1
Cc1ccccc1-n1cc(-c2ccc(Br)cc2)nc1SCC(N)=O	-41.3*	0.4	-8.0	9.6	8.5	-1.9
CCOC(=O)[C@]12CCCC=C1N(Cc1ccccc1)C(=O)[C@H](CC(=O)NCCCCc1ccccc1)C2	-3.9	-0.5	·	·	-240.7	-3.3
O=C(Nc1cccc(S(=O)(=O)N2CCCCC2)c1)c1cc2ccccc2o1	-24.1*	1.8	-8.2	5.7	3.9	-12.1
O=C(O)CC/C(=C\c1ccc(N2CCOCC2)c([N+](=O)[O-])c1)c1nc2ccccc2s1	-30.7	7.3	-5.5	16.0	-5.2	2.2
CN(C)S(=O)(=O)c1ccc(Nc2nc(C3CC3)nc3c2nnn3Cc2ccccc2Cl)cc1	·	9.7	-10.3	-17.6	48.5*	·
CCCCCCn1c2c(c(=N)c3c1CCC3)CCC2	·	-5.4	-6.5	20.4	81.4*	·
C[C@H](CO)N1C[C@H](C)[C@H](CN(C)C(=O)c2ccncc2)Oc2ncc(C3=CCCCC3)cc2C1=O	-0.1	·	·	·	-8.2[16.7 µM]	0.3
CN1C(=O)c2cc(NC(=O)c3cccc(Cl)c3)ccc2OC[C@H]2O[C@@H](CC(=O)NC3CCCCC3)CC[C@@H]21	2.6	-5.6	·	·	·	·
COc1ccc(Cn2c(SCc3ccc(C)cc3)nc3cc(OC)c(OC)cc3c2=N)cc1Cl	·	0.5	6.1	-2.8	122.4*	·
Cc1noc(C)c1NC(=O)N(C)C[C@H]1Oc2ccc(NC(=O)C3CCCCC3)cc2CC(=O)N([C@H](C)CO)C[C@@H]1C	2.7	4.7	·	·	2.4[16.7 µM]	0.2
COc1ccc(OC)c(-c2csc(NC(=O)C3c4ccccc4Oc4ccccc43)n2)c1	·	-2.9	8.8	13.2	-131.5	·
C[C@@H]1CCCCO[C@H](CN(C)Cc2ccc3c(c2)OCO3)[C@H](C)CN([C@@H](C)CO)C(=O)c2cc(NS(C)(=O)=O)ccc2O1	1.2	·	·	·	-3.5[16.7 µM]	·
O=C(CSC1=Nc2ccccc2C2=NC(Cc3c[nH]c4ccccc34)C(=O)N12)NC1CCCCC1 (stereo unspecified)	·	-5.7	9.1	-12.4	113.8*	·
Cc1ccc2[nH]c3c(N4CCc5ccccc5C4)ncnc3c2c1	·	9.2	-6.6	6.3	81.3*	·
COC1=CC(=O)c2c(ccc3ncnc(N)c23)C1=O	·	31.2*	-17.5	24.9	76.2*	4.3
CCOC(=O)N(C)c1c(CC)nc2c(OCc3ccc(F)c(F)c3)cccn12	3.5	-7.5	·	8.5	17.0	5.4
COCCNC(=O)C[C@@H]1C[C@H]2c3cc(NC(=O)Nc4ccccc4)ccc3O[C@H]2[C@H](CO)O1	0.7	-5.5	·	·	·	1.1
O=c1c2ccccc2nc(COc2ccccc2)n1/N=C/c1ccc(O)c(O)c1	-30.6*	2.1	-3.8	-0.5	-14.2	-8.0
